Assay results gathered from unrelated publications.
Each line is one published result; the experiments were not run side by side.
RORC: Nuclear receptor ROR-gamma (RORC, Homo sapiens, UniProt P51449)
Toll-like receptor 1/2: Toll-like receptor 1/2 (Homo sapiens, UniProt O60603+Q15399)
Chymotrypsinogen A: Chymotrypsinogen A (Bos taurus, UniProt P00766)

SMILES | target | assay | setting | endpoint | value
CC[C@H](C)[C@H](NC(=O)[C@H](Cc1ccccc1)NC(=O)[C@H](CCC(=O)O)NC(=O)[C@H](CCCCN)NC(=O)[C@H](C)NC(=O)[C@H](C)NC(=O)[C@H](CCC(N)=O)NC(=O)CNC(=O)[C@H](CCC(=O)O)NC(=O)[C@H](CC(C)C)NC(=O)[C@H](Cc1ccc(O)cc1)NC(=O)[C@H](CO)NC(=O)[C@H](CO)NC(=O)[C@@H](NC(=O)[C@H](CC(=O)O)NC(=O)[C@H](CO)NC(=O)[C@@H](NC(=O)[C@H](Cc1ccccc1)NC(=O)[C@@H](NC(=O)CNC(=O)[C@H](CCC(=O)O)NC(=O)[C@H](C)NC(=O)[C@@H](N)Cc1c[nH]cn1)[C@@H](C)O)[C@@H](C)O)C(C)C)C(=O)N[C@@H](C)C(=O)N[C@@H](Cc1c[nH]c2ccccc12)C(=O)N[C@@H](CC(C)C)C(=O)N[C@H](C(=O)N[C@@H](CCCCN)C(=O)NCC(=O)N[C@@H](CCCN=C(N)N)C(=O)NCC(=O)O)C(C)C | Gastric inhibitory polypeptide receptor (Mus musculus, UniProt Q0P543) | reporter gene, agonist, luciferase |  | EC50 | > 1000 nM
CCOCc1nc(O)c(-c2nnc(Cc3ccc(Cl)cn3)o2)c(O)c1-c1c(OC)cccc1OC | Apelin receptor (Aplnr, Mus musculus, UniProt Q9WV08) | cAMP, agonist |  | EC50 | 0.03 nM
COc1c(Cl)cccc1COc1ccc2c(c1)N(S(=O)(=O)c1cccc(C(F)(F)F)c1)CC2 | RORC | ligand displacement, radioligand |  | IC50 | 440 nM
CCCCc1ccc(-c2cn(-c3cc([N+](=O)[O-])ccc3NC)cn2)cc1 | Toll-like receptor 1/2 | reporter gene, agonist |  | EC50 | 230 nM
O=C(Cn1cc(CN2CCN(c3cc4c(cc3F)c(=O)c(C(=O)O)cn4C3CC3)CC2)nn1)Nc1ccc(S[C@@H]2O[C@H](CO)[C@H](O)[C@H](O)[C@H]2O)cc1 | PA-I galactophilic lectin (lecA, Pseudomonas aeruginosa, UniProt Q05097) | ligand displacement, FP |  | Ki | 3820 nM
CNc1ccc([N+](=O)[O-])cc1-n1cnc(-c2ccc(-c3ccccc3)cc2)c1 | Toll-like receptor 1/2 | reporter gene, agonist |  | EC50 | 84.7 nM
CCCC[C@H](NC(=O)[C@H](CCC(N)=O)NC(=O)[C@H](CO)NC(=O)C[C@@H](Cc1ccc2ccccc2c1)NC(=O)CCCCCN)C(=O)N[C@@H](CCCBr)B(O)O | Chymotrypsinogen A | enzyme activity, inhibitor, fluorescence |  | Ki | 506 nM
Cc1cc2nc3c(=O)[nH]c(=O)nc-3n(C[C@H](O)[C@H](O)[C@H](O)COP(=O)(O)OP(=O)(O)OC[C@H]3O[C@@H](n4cnc5c(N)ncnc54)[C@H](O)[C@@H]3O)c2cc1C | Pumilio homolog 2 (Homo sapiens, UniProt Q8TB72) | binding | lysate | Kd | 15 nM
CNc1ccc(C#N)cc1-n1cnc(-c2ccc([N+](=O)[O-])cc2)c1 | Toll-like receptor 1/2 | reporter gene, agonist |  | EC50 | 11000 nM
Cc1cnc(-c2ccc(-c3ccc(NC(=O)Nc4c(F)cc(F)cc4F)cc3F)c3c2C(=O)NC3)[nH]1 | Tyrosine-protein kinase Fer (FER, Homo sapiens, UniProt P16591) | binding, competition with immobilised ligand |  | Kd | 14 nM
Cc1cccc(C)c1COc1ccc2c(c1)N(S(=O)(=O)c1cccc(C(F)(F)F)c1)CC2 | RORC | ligand displacement, radioligand |  | IC50 | 230 nM
CNc1ccc([N+](=O)[O-])cc1-n1cnc(-c2ccc(C#N)cc2)c1 | Toll-like receptor 1/2 | reporter gene, agonist |  | EC50 | 210 nM
CCCC[C@H](NC(=O)[C@H](CCC(N)=O)NC(=O)[C@H](CO)NC(=O)[C@H](Cc1ccccc1)NC(=O)CCCCCN)C(=O)N[C@@H](CCCBr)B1O[C@@H]2C[C@@H]3C[C@@H](C3(C)C)[C@]2(C)O1 | Chymotrypsinogen A | enzyme activity, inhibitor, fluorescence |  | Ki | 496 nM
CNc1nc(I)nc2c1ncn2[C@H]1C[C@H](OP(=O)(O)O)[C@]2(COP(=O)(O)O)C[C@H]12 | P2Y purinoceptor 1 (Rattus norvegicus, UniProt P49651) | calcium signal, antagonist |  | Kb | 5.4 nM
